Calls of active or inactive are those of the source.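 The calls were made as follows, unless noted: active = inhibition of the reporter signal at or above 50%; inactive = inhibition below 50%.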
Columns and labels:
[1] = inhibitors of TNFa-induced NFkB p65 translocation, primary screen, imaging, HUVEC, MLSMR starter and 10KST1 sets (AID 438;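 active = inhibition above 20% together with a positive visual image hit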;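 also: compound added about 3h40 before a 20 min TNFalpha stimulation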;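 as to inhibition: signal is the nuclear over cytoplasmic p65 intensity ratio per well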); settings: HUVEC TNFa-induced p65 nuclear translocation; cell count: measured here: nuclei count (cytotoxicity indicator), at 2.08 µM; inhibition: at 2 µM, stronger effect = higher value, 0% TNFa-plus-vehicle, 100% no-TNFa wells
[2] = reduction of polyQ htt aggregates in cells – imaging, exon1htt(103Q)mCFP cells, high-content imaging, primary screen (AID 483;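 active = visual image review flags a hit and inhibition of aggregation exceeds 20%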;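 also: compound exposure lasted 3 days before fixation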;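 as to nuclei count: percent of the per-plate median nuclei count of sample wells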); settings: exon1htt(103Q)mCFP cell line, aggregate imaging, at 2 µM; inhibition of aggregation: stronger effect = higher value; nuclei count: measured here: cell count, toxicity
[3] = endothelial E-selectin expression blockers – imaging, HUVEC, immunofluorescence, MLSMR starter and 10KST1 sets, primary screen (AID 487;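 active = visually confirmed hit in the image check and inhibition above 20%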;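 as to inhibition: signal is fraction of cell area covered by stained E-selectin grains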;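 as to nuclei count: 100% = median nuclei count of all wells on the same plate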); settings: HUVEC TNFalpha-induced E-selectin immunofluorescence imaging, at 2 µM; inhibition: stronger effect = higher value; nuclei count: measured here: cell number, toxicity
[4] = target: Voltage-gated potassium channel subunit beta-2 (Rattus norvegicus) (UniProt P62483); assay: inhibitors of rat Kvbeta2 reductase activity – biochemical, NADPH fluorescence, primary screen (AID 622;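 active = fluorescence slope higher than the sample average by over 3 SD, cut at about -0.22 in these data, passing the limit was not always enough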;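 also: slope of raw intensity against log time taken from 70 to 1610 s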); settings: recombinant KvBeta, 4-cyanobenzaldehyde reduction, at 10 µM, stronger effect = higher value
Sequence of Voltage-gated potassium channel subunit beta-2 (Rattus norvegicus) (P62483 whole entry, looked up): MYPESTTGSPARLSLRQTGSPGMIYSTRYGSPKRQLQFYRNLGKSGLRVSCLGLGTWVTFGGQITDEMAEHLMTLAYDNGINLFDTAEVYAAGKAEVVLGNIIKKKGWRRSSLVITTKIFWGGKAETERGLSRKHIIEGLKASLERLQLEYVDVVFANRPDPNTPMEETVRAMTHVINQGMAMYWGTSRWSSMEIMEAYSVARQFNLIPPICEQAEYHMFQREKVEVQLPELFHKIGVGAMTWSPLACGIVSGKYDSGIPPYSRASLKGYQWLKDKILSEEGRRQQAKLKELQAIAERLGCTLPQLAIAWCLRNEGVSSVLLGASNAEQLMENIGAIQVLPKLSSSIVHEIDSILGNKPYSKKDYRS

[5] = target: Voltage-gated potassium channel subunit beta-2 (Rattus norvegicus) (UniProt P62483); assay: enhancers of rat Kvbeta2 NADPH turnover – biochemical, NADPH fluorescence, primary screen (AID 623;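 active = NADPH fluorescence slope more negative than the mean of all samples by about 3 SD, 99.7% confidence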;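 also: fluorescence intensity change per second fitted from 20 to 320 s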); settings: Recombinant KvBeta, NADPH fluorescence decrease slope, 10 min; at 10 µM; stronger effect = lower value
[6] = target: Muscarinic acetylcholine receptor M4 (Homo sapiens) (UniProt P08173); assay: M4-linked GIRK flux change, two-sided – cell-based, HEK293 M4/GIRK, thallium flux, BTC-AM, M4 allosteric agonist project, primary screen (AID 625;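 active = fluorescence slope after compound addition differing from the mean of all tested samples at 99.7% confidence, mostly higher but some lower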;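 also: thallium influx through GIRK channels coupled to M4 in HEK293 cells with BTC-AM dye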); settings: at 10 µM, actives lie on both sides
Sequence of Muscarinic acetylcholine receptor M4 (Homo sapiens) (P08173 whole entry, looked up): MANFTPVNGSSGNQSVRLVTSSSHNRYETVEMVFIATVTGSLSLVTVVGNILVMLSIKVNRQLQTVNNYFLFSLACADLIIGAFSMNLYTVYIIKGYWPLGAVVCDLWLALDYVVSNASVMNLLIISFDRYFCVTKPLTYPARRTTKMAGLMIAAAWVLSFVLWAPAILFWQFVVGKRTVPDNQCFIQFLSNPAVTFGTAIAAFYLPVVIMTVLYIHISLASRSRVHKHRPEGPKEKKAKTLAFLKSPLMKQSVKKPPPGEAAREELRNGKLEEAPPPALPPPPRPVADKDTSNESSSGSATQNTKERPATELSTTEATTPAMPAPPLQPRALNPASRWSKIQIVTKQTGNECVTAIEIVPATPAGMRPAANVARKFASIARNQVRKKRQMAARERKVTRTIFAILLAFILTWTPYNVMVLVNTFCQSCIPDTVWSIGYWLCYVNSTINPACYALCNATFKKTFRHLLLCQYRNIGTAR
Summary of the method: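 Material: M4/GIRK1/GIRK2 stable HEK293 cell line. Medium: pH 7.3 thallium assay buffer. Dosing: single compound concentration, 10 µM final. Schedule: 1 h dye loading, 2 min kinetic read. Measured by: kinetic fluorescence with BTC-AM dye. Read-out: post-addition slope, 15–24 s, of baseline-normalized fluorescence. Benchmarks: carbachol and DMSO controls.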

[7] = blockers of RIG-like receptor reporter activation – cell-based, Sendai virus stimulus, luciferase, 10K MLSCN set, TLR/RLR signaling modifier project, primary screen (AID 602276;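 active = inhibition at or above 50% at 10 µM; inactive = inhibition below 50%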;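 also: firefly luciferase from ISG56 promoter only with Renilla not read in this screen; 0% = Sendai virus plus DMSO and 100% = medium plus DMSO without virus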); settings: HEK293 RL24 IRF3 luciferase reporter, at 10 µM, stronger effect = higher value
[8] = TLR3 IRF3 reporter activation blockers – cell-based, poly I:C stimulus, luciferase, 10K MLSCN set, primary screen (AID 602277); settings: HEK293-TLR3 RL24 IRF3 luciferase reporter, at 10 µM, stronger effect = higher value

Compound	cell count [1]	inhibition [1]	inhibition of aggregation [2]	nuclei count [2] [%]	inhibition [3]	nuclei count [3] [%]	fluorescence slope [4]	NADPH fluorescence slope [5]	fluorescence slope [6]	inhibition [7]	inhibition [8]
Cc1cc(O)c(NC(=O)c2ccc(Br)o2)cc1C	394	5.5% (inactive)	-12.4% (inactive)	103	-6.8% (inactive)	116	-0.299 (inactive)	-6.1e-05 (inactive)	0.00583 (inactive)	8.6% (inactive)	-53.5% (inactive)
CCCNS(=O)(=O)c1ccc(OCC(=O)Nc2ccccc2F)cc1	408	8.2% (inactive)	-23% (inactive)	99.5	-57.2% (inactive)	100	-0.557 (inactive)	-2.6e-05 (inactive)	0.00506 (inactive)	19.7% (inactive)	15.2% (inactive)
COc1ccc2c(C(=O)CN(C)C3CCCCC3)c[nH]c2c1	533	-0.9% (inactive)	-4.4% (inactive)	82.5	-20.8% (inactive)	96.7	-0.561 (inactive)	-2.1e-05 (inactive)	0.0054 (inactive)	20.8% (inactive)	39.7% (inactive)
COc1ccc2nc(C)cc(N3CCOCC3)c2c1	401	-8.1% (inactive)	-8% (inactive)	104	-34.7% (inactive)	84.3	-0.484 (inactive)	-0.000239 (inactive)	0.0041 (inactive)	16.2% (inactive)	18.7% (inactive)
CC(C)n1c(=NC(=O)c2ccco2)c(C#N)cc2c(=O)n3ccccc3cc21	378	1.7% (inactive)	-20.7% (inactive)	104	-45.7% (inactive)	112	-0.576 (inactive)	3.1e-06 (inactive)	0.00331 (inactive)	-23.8% (inactive)	-8.73% (inactive)
CCn1c(NCc2ccc(N(C)C)cc2)nc2ccccc21	627	12.5% (inactive)	-2.9% (inactive)	96.5	-34.6% (inactive)	116	-0.31 (inactive)	-2.4e-05 (inactive)	0.00632 (inactive)	-9.27% (inactive)	-36.5% (inactive)
CC1c2nc3ccccc3n2C(CC(=O)NCc2ccccn2)C(=O)N1Cc1ccccc1 (centres undefined)	678	-3.4% (inactive)	-12.5% (inactive)	119	-115% (inactive)	119	-0.505 (inactive)	-1.2e-05 (inactive)	0.0053 (inactive)	15% (inactive)	22.6% (inactive)
Cc1ccc2nc(SCC(=O)NCc3ccco3)c(C#N)cc2c1	388	-4.7% (inactive)	17.5% (inactive)	100	1.8% (inactive)	99.6	-0.592 (inactive)	1.6e-05 (inactive)	0.00711 (inactive)	-4.71% (inactive)	-2.98% (inactive)
C=CCC(Nc1ccco1)c1ccccc1 (centres undefined)	393	2.5% (inactive)	3.4% (inactive)	112	-17.9% (inactive)	114	-0.498 (inactive)	-2.9e-05 (inactive)	0.00454 (inactive)	19% (inactive)	19.6% (inactive)
COc1cccc(-c2cc(C(=O)Nc3c(C)nn(Cc4ccccc4)c3C)no2)c1	438	-12.2% (inactive)	-6.5% (inactive)	105	41.8% (inactive)	87	-0.249 (inactive)	-2.3e-05 (inactive)	0.00831 (inactive)	0.514% (inactive)	-23.3% (inactive)
Cc1csc(NC(=O)c2sc3nc(-c4cccs4)ccc3c2N)n1	340	-1.9% (inactive)	30.2% (inactive)	68.7	-5.9% (inactive)	90.5	-0.0131 (active)	2.9e-06 (inactive)	0.0189 (active)	-19.2% (inactive)	-115% (inactive)
CN(C)C(=O)C12CCC(C)(c3nc4ccccc4nc31)C2(C)C (centres undefined)	504	-6.5% (inactive)	-24% (inactive)	97	-59.3% (inactive)	112	-0.492 (inactive)	-2e-05 (inactive)	0.00404 (inactive)	-7.12% (inactive)	-15.4% (inactive)
O=C(COc1ccc(S(=O)(=O)N2CCCC2)cc1Cl)NC1CC1	349	5.7% (inactive)	-1.8% (inactive)	58.7	21.6% (inactive)	98.3	-0.232 (inactive)	-1.9e-05 (inactive)	0.007 (inactive)	15.4% (inactive)	16.4% (inactive)
Brc1ccc(C2=Nn3c(nnc3-c3ccncc3)SC2)cc1	369	2.2% (inactive)	-12.9% (inactive)	123	-12.7% (inactive)	117	-0.544 (inactive)	3.4e-05 (inactive)	0.00451 (inactive)	13.7% (inactive)	0.85% (inactive)

From PubChem BioAssay
